Results reported in ChEMBL document CHEMBL3351347, “Eight pairs of epimeric triterpenoids involving a characteristic spiro-E/F ring from Abies faxoniana” (J Nat Prod, 2015).
The source made the active and inactive calls. The calls are words filed in the database; no cut-off is given here.

Key:
[1] = Cytotoxicity against human QSG7701 cells after 24 hrs by MTT assay; type: cell-based; details: QSG7701, 24 h
How it was run: (§1)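 Cells grown in DMEM with 10% FBS, penicillin/streptomycin at 37 °C, 5% CO2. […] MTT (5 mg/mL solution) added for 2−4 h at 37 °C, formazan dissolved in DMSO, absorbance read at 570 nm. Viability = mean OD of treated wells / DMSO-control OD; IC50 from viability.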

[2] = system: SMMC-7721; test: Cytotoxicity against human SMMC7721 cells after 24 hrs by MTT assay; type: functional, cell-based; details: SMMC-7721, 24 h; how it was run: as §1
[3] = system: HepG2; test: Cytotoxicity against human HepG2 cells after 24 hrs by MTT assay; type: functional, cell-based; details: HepG2, 24 h
How it was run: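 Cells grown in DMEM with 10% FBS, penicillin/streptomycin at 37 °C, 5% CO2. MTT (5 mg/mL solution) added for 2−4 h at 37 °C, formazan dissolved in DMSO, absorbance read at 570 nm. Viability = mean OD of treated wells / DMSO-control OD; IC50 from viability.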

[4] = Cytotoxicity against human HuH7 cells after 24 hrs by MTT assay; type: functional, cell-based; details: Huh-7, 24 h; how it was run: as §1
[5] = system: Huh-7; test: Induction of cell cycle arrest in human HuH7 cells assessed as reduction in accumulation at G0/G1 phase at 5 to 20 uM after 24 hrs by propidium iodide staining based flow cytometry; type: functional
How it was run: (§2)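 Huh7 exposed 24 h to 5, 10, 20 μM. Cells washed in PBS with 2% FBS, then 3 × 10^5 cells/mL fixed overnight in cold absolute EtOH at 4 °C. After two PBS washes, stained with PI solution (3.8 mM sodium citrate, 20 μg/mL PI in PBS) plus RNase A, 30 min at room temperature in the dark. DNA content read by flow cytometry; means ± SEM, three independent experiments.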

[6] = system: Huh-7; test: Induction of intracellular ROS production in human HuH7 cells at 20 uM pre-treated with 10 mM ROS scavenger NAC measured after 24 hrs post dose by carboxy-H2DCFDA staining based flow cytometry
[7] = system: Huh-7; test: Induction of cell cycle arrest in human HuH7 cells assessed as reduction in accumulation at S phase at 5 to 20 uM after 24 hrs by propidium iodide staining based flow cytometry; type: functional; how it was run: as §2
[8] = system: Huh-7; test: Induction of intracellular ROS production in human HuH7 cells at 5 to 20 uM after 24 hrs by carboxy-H2DCFDA staining based flow cytometry; type: functional, cell-based
How it was run: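 Huh7 exposed 24 h to 5, 10, 20 μM, harvested, PBS-washed, then loaded in DMEM with 10 μM carboxy-H2DCFDA for 30 min at 37 °C. Washed again; fluorescence measured by flow cytometry as an index of intracellular ROS.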

[9] = system: Huh-7; test: Induction of cell cycle arrest in human HuH7 cells assessed as increase in accumulation at G2/M phase at 5 to 20 uM after 24 hrs by propidium iodide staining based flow cytometry; type: functional; how it was run: as §2
[10] = system: Huh-7; test: Induction of apoptosis in human HuH7 cells at 5 to 20 uM after 24 hrs by annexin V-FITC and propidium iodide double staining based flow cytometry; type: functional, cell-based
How it was run: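 Huh7 exposed 24 h to 5, 10, 20 μM, then collected, PBS-washed and resuspended in binding buffer with annexin V-FITC (10 μg/mL) for 10 min in the dark. PI (20 μg/mL) added, samples read by flow cytometry immediately. Means ± SEM, three independent experiments.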

Compound	IC50 [1] [µM]	IC50 [2] [µM]	IC50 [3] [µM]	IC50 [4] [µM]	Activity [5]	Activity [6]	Activity [7]	Activity [8]	Activity [9]	Activity [10]
C[C@@H]1C[C@@]2(C[C@@H](C)[C@@]3(CC[C@@]4(C)C5=CC[C@H]6C(C)(C)C(=O)CC[C@]6(C)[C@@H]5CC[C@@]43C)O2)OC1=O	15.5	20.7	14.1	13.5						
C[C@@H]1C[C@@]2(C[C@@H](C)[C@@]3(CC[C@@]4(C)C5=C(C(=O)C[C@@]43C)[C@@]3(C)CCC(=O)C(C)(C)[C@@H]3CC5)O2)OC1=O	26.8	> 50	31.2	> 50						
C[C@@H]1C[C@]2(C[C@@H](C)[C@@]3(CC[C@]4(C)[C@]3(C)CC[C@@]35O[C@@]43[C@@H](OC(=O)Cc3ccccc3)C[C@H]3C(C)(C)C(=O)CC[C@@]35C)O2)OC1=O	> 50	> 50	> 50	> 50						
C[C@@H]1C[C@]2(C[C@@H](C)[C@@]3(CC[C@@]4(C)C5=C(C(=O)C[C@@]43C)[C@@]3(C)CCC(=O)C(C)(C)[C@@H]3CC5)O2)OC1=O	26.8	> 50	31.2	> 50						
CC(=O)O[C@@H]1CC[C@]23C[C@@]24CC[C@@]2(C)[C@@](C)(CC[C@]25O[C@@]2(C[C@@H](C)C(=O)O2)C[C@H]5C)[C@H]4CC[C@H]3C1(C)C	> 50	10.7	9.8	7.5	Active	inactive	Active	Active	Active	Dose-dependent effect
C[C@@H]1C[C@@]2(C[C@@H](C)[C@@]3(CC[C@@]4(C)[C@H]5CC[C@H]6C(C)(C)C(=O)CC[C@]6(C)[C@@H]5CC[C@@]43C)O2)OC1=O	> 50	28.3	> 50	18.4						
C[C@@H]1C[C@]2(C[C@@H](C)[C@@]3(CC[C@@]4(C)C5=CC[C@H]6C(C)(C)C(=O)CC[C@]6(C)[C@@H]5CC[C@@]43C)O2)OC1=O	15.5	20.7	14.1	13.5						
C[C@@H]1C[C@@H](C[C@@H](C)[C@@]2(O)CC[C@@]3(C)C4=C(CC[C@@]32C)[C@@]2(C)CCC(=O)C(C)(C)[C@@H]2CC4)OC1=O	37	34.6	> 50	40.1						
CO[C@@H]1CC[C@@]2(C)[C@@H](C[C@H](O)[C@@]23CC[C@]2(C)[C@@H]([C@H](C)C[C@@H]4C=C(C)C(=O)O4)CC[C@@]2(C)C3=O)C1(C)C	> 50	> 50	20.6	35.1						
CC(=O)O[C@@H]1CC[C@]23C[C@@]24CC[C@@]2(C)[C@@](C)(CC[C@]25O[C@]2(C[C@@H](C)C(=O)O2)C[C@H]5C)[C@H]4CC[C@H]3C1(C)C	> 50	10.7	9.8	7.5	Active	inactive	Active	Active	Active	Dose-dependent effect
COc1cccc2c1C(=O)c1c(O)c3c(c(O)c1C2=O)C[C@@](O)(C(=O)CO)C[C@@H]3O[C@H]1C[C@H](N)[C@H](O)[C@H](C)O1 [DOXORUBICIN]	2.9	0.3		0.7						
C[C@@H]1C[C@@]2(C[C@@H](C)[C@@]3(CC[C@@]4(C)[C@H]5CC[C@H]6C(C)(C)[C@H](O)CC[C@@]67C[C@]57CC[C@@]43C)O2)OC1=O	> 50	25.2	21.1	16						
C[C@@H]1C[C@@]2(C[C@@H](C)[C@@]3(CC[C@@]4(C)C(=O)[C@@]5(CC[C@@]43C)[C@@H](O)C[C@H]3C(C)(C)C(=O)CC[C@@]35C)O2)OC1=O	8.2	10.1	15.4	12.3						
COC(=O)[C@H](C)CC(=O)C[C@@H](C)[C@]1(C)CC[C@@]2(C)C3=CC[C@H]4C(C)(C)[C@H](O)CC[C@]4(C)[C@@H]3CC=C21	> 50	> 50	> 50	> 50						
C[C@@H]1C[C@]2(C[C@@H](C)[C@@]3(CC[C@@]4(C)[C@H]5CC[C@H]6C(C)(C)C(=O)CC[C@]6(C)[C@@H]5CC[C@@]43C)O2)OC1=O	> 50	28.3	> 50	18.4						
C[C@H](CC(=O)C[C@@H](C)[C@]1(C)CC=C2C3=CC[C@H]4C(C)(C)[C@H](O)CC[C@]4(C)[C@@H]3CC[C@]21C)C(=O)O	42.4	> 50	> 50	> 50						
C/C(=C/CC[C@@H](C)[C@H]1CC[C@@]2(C)C3=CC[C@H]4C(C)(C)C(=O)CC[C@]4(C)[C@@H]3CC[C@]12C)C(=O)O	> 50	> 50	24	> 50						
C[C@@H]1C[C@@]2(C[C@@H](C)[C@@]3(CC[C@]4(C)[C@]3(C)CC[C@@]35O[C@@]43[C@@H](OC(=O)Cc3ccccc3)C[C@H]3C(C)(C)C(=O)CC[C@@]35C)O2)OC1=O	> 50	> 50	> 50	> 50						
C[C@@H]1C[C@]2(C[C@@H](C)[C@@]3(CC[C@@]4(C)C5=CC[C@H]6C(C)(C)[C@H](O)CC[C@]6(C)[C@@H]5CC[C@@]43C)O2)OC1=O	17.6	19.1	> 50	16.4						
C[C@@H]1C[C@]2(C[C@@H](C)[C@@]3(CC[C@@]4(C)[C@H]5CC[C@H]6C(C)(C)[C@H](O)CC[C@@]67C[C@]57CC[C@@]43C)O2)OC1=O	> 50	25.2	21.1	16						
C[C@@H]1C[C@@]2(C[C@@H](C)[C@@]3(CC[C@@]4(C)C5=CC[C@H]6C(C)(C)[C@H](O)CC[C@]6(C)[C@@H]5CC[C@@]43C)O2)OC1=O	17.6	19.1	> 50	16.4						
CC1=CC(O)(C[C@@H](C)C2=CC[C@@]3(C)C4=C(CC[C@]23C)[C@@]2(C)CCC(=O)C(C)(C)[C@@H]2CC4)OC1=O (some centres not stated) [NEOABIESLACTONE E]	10.1	13.4	16.7	20.9						
C[C@@H]1C[C@]2(C[C@@H](C)[C@@]3(CC[C@@]4(C)C(=O)[C@@]5(CC[C@@]43C)[C@@H](O)C[C@H]3C(C)(C)C(=O)CC[C@@]35C)O2)OC1=O	8.2	10.1	15.4	12.3						
C/C(=C/CC[C@@H](C)[C@H]1CC[C@@]2(C)C3=CC[C@H]4C(C)(C)[C@@H](O)CC[C@]4(C)[C@@H]3CC[C@]12C)C(=O)O	> 50	> 50	> 50	> 50						
